For assay [1], the system named is rats. The settings on record: cited from earlier work.
Another assay relates to mice. The note with it: ref Lewter et al., 2017; cited from earlier work.
The next assay has as its target hGABAAR (α1β3γ2) (Homo sapiens, UniProt P14867+P18507). The format is cell-based. The note with it: HEK293 cells, human α1β3γ2, peak GABA EC15-evoked current.
The target in a further assay is hGABAAR (α2β3γ2) (Homo sapiens, UniProt P18507+P47869). It is filed as cell-based.
The target in the next assay is hGABAAR (α3β3γ2) (Homo sapiens, UniProt P18507+P34903). The format is cell-based.
A further assay addresses hGABAAR (α5β3γ2) (Homo sapiens, UniProt P18507+P31644). It is filed as cell-based.
For assay [2], the system named is rats. The experiment in a line: Pentylenetetrazole. The settings on record: i.p. The format is in vivo, rat. Put shortly:
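Male Sprague Dawley rats (90–110 g), test compound suspended in 1% hydroxyethylcellulose/0.05% tween 80/0.05% antifoam, given 30 mg/kg i.p. 30 min before testing. Percent of rats without clonic convulsions recorded, 5 rats/group (vehicle 20), Fisher's exact test.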

The conditions of assay [3]: ref Poe et al., 2016; cited from earlier work.

Entries after “also recorded” stand apart in the source; their conditions may differ. Like-named read-outs stand apart in the source and are kept apart here. Marks after values point to notes of the source that are not given here.

Sequence of hGABAAR (α3β3γ2) (P34903 29-492): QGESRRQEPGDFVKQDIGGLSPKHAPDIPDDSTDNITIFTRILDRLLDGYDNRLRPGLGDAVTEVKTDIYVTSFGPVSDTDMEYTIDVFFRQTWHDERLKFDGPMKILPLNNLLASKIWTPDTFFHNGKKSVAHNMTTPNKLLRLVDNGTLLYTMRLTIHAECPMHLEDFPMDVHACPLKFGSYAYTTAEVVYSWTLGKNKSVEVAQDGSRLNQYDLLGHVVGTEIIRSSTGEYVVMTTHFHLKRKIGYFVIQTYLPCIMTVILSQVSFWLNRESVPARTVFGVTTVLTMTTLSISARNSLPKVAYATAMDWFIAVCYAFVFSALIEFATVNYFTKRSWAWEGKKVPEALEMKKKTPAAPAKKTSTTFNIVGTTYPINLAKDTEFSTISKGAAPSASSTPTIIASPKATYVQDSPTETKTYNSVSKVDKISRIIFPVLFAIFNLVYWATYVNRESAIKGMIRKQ
Sequence of hGABAAR (α3β3γ2) (P28472 26-473 partner): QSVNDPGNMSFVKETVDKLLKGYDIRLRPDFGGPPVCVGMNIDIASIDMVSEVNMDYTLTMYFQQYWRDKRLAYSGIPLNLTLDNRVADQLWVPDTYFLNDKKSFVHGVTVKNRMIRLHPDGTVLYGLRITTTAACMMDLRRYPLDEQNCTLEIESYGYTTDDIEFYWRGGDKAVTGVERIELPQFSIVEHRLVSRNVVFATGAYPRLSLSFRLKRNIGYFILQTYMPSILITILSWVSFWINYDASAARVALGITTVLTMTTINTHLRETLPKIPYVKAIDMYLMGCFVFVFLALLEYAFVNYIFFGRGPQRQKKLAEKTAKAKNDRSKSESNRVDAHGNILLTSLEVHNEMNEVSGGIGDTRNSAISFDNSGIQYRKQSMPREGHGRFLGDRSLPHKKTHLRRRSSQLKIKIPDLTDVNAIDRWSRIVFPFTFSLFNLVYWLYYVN
Sequence of hGABAAR (α3β3γ2) (P18507 40-475): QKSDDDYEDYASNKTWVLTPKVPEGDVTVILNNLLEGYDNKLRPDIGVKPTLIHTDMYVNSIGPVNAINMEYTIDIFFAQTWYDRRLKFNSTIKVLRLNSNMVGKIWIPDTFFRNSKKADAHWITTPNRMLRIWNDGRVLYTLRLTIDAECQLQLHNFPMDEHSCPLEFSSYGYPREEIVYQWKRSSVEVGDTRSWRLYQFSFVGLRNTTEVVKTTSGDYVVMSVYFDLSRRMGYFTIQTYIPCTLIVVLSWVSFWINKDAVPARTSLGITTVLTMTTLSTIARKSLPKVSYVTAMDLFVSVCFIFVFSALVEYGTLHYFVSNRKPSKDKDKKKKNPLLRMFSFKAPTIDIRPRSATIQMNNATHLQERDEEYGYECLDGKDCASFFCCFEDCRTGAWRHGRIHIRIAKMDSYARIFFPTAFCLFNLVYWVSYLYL
Sequence of hGABAAR (α5β3γ2) (P31644 32-462): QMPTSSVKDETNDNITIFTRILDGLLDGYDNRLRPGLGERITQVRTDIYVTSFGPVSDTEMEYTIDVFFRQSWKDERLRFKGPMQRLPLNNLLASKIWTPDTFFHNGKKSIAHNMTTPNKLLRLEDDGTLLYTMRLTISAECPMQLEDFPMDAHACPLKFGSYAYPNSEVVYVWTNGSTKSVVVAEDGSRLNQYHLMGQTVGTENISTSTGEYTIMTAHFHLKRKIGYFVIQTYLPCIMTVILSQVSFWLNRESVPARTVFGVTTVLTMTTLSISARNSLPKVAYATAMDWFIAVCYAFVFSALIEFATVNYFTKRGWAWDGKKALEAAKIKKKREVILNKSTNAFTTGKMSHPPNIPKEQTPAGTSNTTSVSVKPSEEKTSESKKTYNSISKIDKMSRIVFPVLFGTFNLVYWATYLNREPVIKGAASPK
Sequence of hGABAAR (α5β3γ2) (P28472 26-473 partner): as the sequence (P28472 26-473 partner) above
Sequence of hGABAAR (α5β3γ2) (P18507 40-475): as the sequence (P18507 40-475) above
Sequence of hGABAAR (α2β3γ2) (P47869 29-451): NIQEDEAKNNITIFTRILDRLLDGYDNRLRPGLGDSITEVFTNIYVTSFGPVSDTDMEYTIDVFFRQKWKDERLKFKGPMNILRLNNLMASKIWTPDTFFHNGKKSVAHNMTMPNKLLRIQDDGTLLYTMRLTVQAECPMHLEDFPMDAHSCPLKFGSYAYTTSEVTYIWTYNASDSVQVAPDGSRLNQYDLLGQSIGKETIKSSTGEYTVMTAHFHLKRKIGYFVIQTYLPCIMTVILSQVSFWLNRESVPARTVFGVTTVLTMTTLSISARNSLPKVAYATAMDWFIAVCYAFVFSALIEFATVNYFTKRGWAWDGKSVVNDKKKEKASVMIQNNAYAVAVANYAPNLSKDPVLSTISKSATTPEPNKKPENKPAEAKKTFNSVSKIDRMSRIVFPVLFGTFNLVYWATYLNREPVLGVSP
Sequence of hGABAAR (α2β3γ2) (P28472 26-473 partner): as the sequence (P28472 26-473 partner) above
Sequence of hGABAAR (α2β3γ2) (P18507 40-475): as the sequence (P18507 40-475) above
Sequence of hGABAAR (α1β3γ2) (P14867 28-456): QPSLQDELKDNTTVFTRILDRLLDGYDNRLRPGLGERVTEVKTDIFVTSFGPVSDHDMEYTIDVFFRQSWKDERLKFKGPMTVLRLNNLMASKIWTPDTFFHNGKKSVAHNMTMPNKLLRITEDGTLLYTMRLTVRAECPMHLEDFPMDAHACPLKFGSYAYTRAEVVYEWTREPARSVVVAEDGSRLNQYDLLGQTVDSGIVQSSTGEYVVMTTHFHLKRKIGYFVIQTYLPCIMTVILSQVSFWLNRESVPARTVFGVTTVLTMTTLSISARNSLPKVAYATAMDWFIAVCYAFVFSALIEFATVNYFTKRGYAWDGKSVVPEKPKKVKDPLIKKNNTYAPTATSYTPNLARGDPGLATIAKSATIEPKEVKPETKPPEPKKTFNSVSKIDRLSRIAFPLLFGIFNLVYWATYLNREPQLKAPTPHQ
Sequence of hGABAAR (α1β3γ2) (P28472 26-473 partner): as the sequence (P28472 26-473 partner) above
Sequence of hGABAAR (α1β3γ2) (P18507 40-475): as the sequence (P18507 40-475) above

Turning to `C#Cc1ccc2c(c1)C(c1ccccn1)=NCc1c(-c3cnco3)ncn1-2` [Compound 9, 5-(8-Ethynyl-6-(pyridin-2-yl)-4H-benzo[f]imidazo[1,5-a][1,4]diazepin-3-yl)oxazole], the “activity in Vogel conflict test (punished drinking)” value with rats [1] (ref Poe et al., 2016, listed as KRM-II-81) was “increased punished drinking; also recorded: efficacious”. Further, in the assay on mice, the acid-induced pain behaviors entry is given as “attenuated acid-induced pain behaviors”.

Regarding `CN1C(=O)CN=C(c2ccccc2)c2cc(Cl)ccc21` [Diazepam, diazepam], the “GABAA-a1 Max (%GABA)” value on hGABAAR (α1β3γ2) is listed as 171.9 %GABA. On hGABAAR (α2β3γ2) (HEK293 cells, human α2β3γ2, peak GABA EC15-evoked current), the “GABAA-a2 Max (%GABA)” value is listed as 203.4 %GABA. Further, on hGABAAR (α3β3γ2) (HEK293 cells, human α3β3γ2, peak GABA EC15-evoked current), the “GABAA-a3 Max (%GABA)” value is listed as 265.6 %GABA. Further, at hGABAAR (α5β3γ2) (HEK293 cells, human α5β3γ2, peak GABA EC15-evoked current), the “GABAA-a5 Max (%GABA)” value was determined as 220.7 %GABA.

For the compound `NCCCC(=O)O` [GABA], the “average maximum negative current amplitude” value at hGABAAR (α2β3γ2) (saturating concentration of GABA, α2β3γ2) was 0.8 nA; on hGABAAR (α3β3γ2) (saturating concentration of GABA, α3β3γ2) it was 1.0 nA; on hGABAAR (α5β3γ2) (saturating concentration of GABA, α5β3γ2), 0.9 nA.

As for `C#Cc1ccc2c(c1)C(c1ccccn1)=NCc1c(C(=O)OCC)ncn1-2` [HZ-166], the “reduction of convulsions induced by PTZ” value in the assay on rats [2] (30 mg/kg) stood at 60%. Besides, the “activity in Vogel conflict test (punished drinking)” value with rats [1] (ref Poe et al., 2016) is listed as “not active”. Moreover, the marble-burying result in assay [3] was “decreased marble-burying”.

As for `CCCC(CCC)C(=O)O` [Valpro, valproic acid], the “Anticonvulsant Effect (percent of animals protected, no clonic convulsions)” value in the assay on rats [2] (valproic acid 300 mg/kg, 35 mg/kg pentylenetetrazole s.c.) is recorded as 100 ^* percent.

The values are drawn from publication PMC5519285 (Pharmacology, biochemistry, and behavior, 2017).
